In ChEMBL document CHEMBL1144620, “Synthesis and biodistribution of new radiolabeled high-affinity choline transporter inhibitors [11C]hemicholinium-3 and [18F]hemicholinium-3” (Bioorg Med Chem Lett, 2007):

Key:
[1] = Biodistribution in L-Atrium of 9L-glioma bearing rat at 1 to 3 mCi, iv after 5 mins; assay type: ADME, organism-based; settings: in vivo
Outline: (§1)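 9L-glioma rats (200–300 g) given 1–3 mCi of [¹¹C]- or [¹⁸F]-labelled tracer iv by tail vein while consciously restrained. At 5 or 20 min they were decapitated under halothane anaesthesia. Tissues were excised and weighed, and decay-corrected radioactivity was counted by gamma counter. Values are %ID/g, averaged over three rats per time point.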

[2] = Biodistribution in urine of 9L-glioma bearing rat at 1 to 3 mCi, iv after 5 mins; assay type: ADME, organism-based; settings: in vivo
Outline: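 In 9L-glioma rats injected iv (tail vein, conscious restraint) with 1–3 mCi of radiotracer, urine was drawn by syringe from the bladder at 5 or 20 min. Animals were killed by decapitation under halothane. Decay-corrected radioactivity was gamma-counted and expressed as percent of injected dose (%ID), averaged over three rats.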

Kidney [3] = assay: Biodistribution in kidney of 9L-glioma bearing rat at 1 to 3 mCi, iv after 5 mins; assay type: ADME, organism-based; settings: in vivo; outline: as §1
Liver [4] = assay: Biodistribution in liver of 9L-glioma bearing rat at 1 to 3 mCi, iv after 5 mins; assay type: ADME, organism-based; settings: in vivo; outline: as §1
Lung [5] = assay: Biodistribution in lung of 9L-glioma bearing rat at 1 to 3 mCi, iv after 5 mins; assay type: ADME, organism-based; settings: in vivo; outline: as §1
Brain [6] = assay: Biodistribution in brain of 9L-glioma bearing rat at 1 to 3 mCi, iv after 5 mins; assay type: ADME, organism-based; settings: in vivo; outline: as §1
Blood [7] = assay: Biodistribution in blood of 9L-glioma bearing rat at 1 to 3 mCi, iv after 5 mins; assay type: ADME, organism-based; settings: in vivo; outline: as §1
Plasma [8] = assay: Biodistribution in plasma of 9L-glioma bearing rat at 1 to 3 mCi, iv after 5 mins; assay type: ADME, organism-based; settings: in vivo; outline: as §1
[9] = Biodistribution in R-Atrium of 9L-glioma bearing rat at 1 to 3 mCi, iv after 5 mins; assay type: ADME, organism-based, Right cardiac atrium; settings: in vivo; outline: as §1
Septum [10] = assay: Biodistribution in septum of 9L-glioma bearing rat at 1 to 3mCi, iv after 5 mins; assay type: ADME, organism-based; settings: in vivo; outline: as §1
[11] = Biodistribution in L-ventricle of 9L-glioma bearing rat at 1 to 3mCi, iv after 5 mins; assay type: ADME, organism-based, Heart left ventricle; settings: in vivo; outline: as §1
[12] = Biodistribution in R-ventricle of 9L-glioma bearing rat at 1 to 3 mCi, iv after 5 mins; assay type: ADME, organism-based, Heart right ventricle; settings: in vivo; outline: as §1
[13] = Biodistribution in A-V-node of 9L-glioma bearing rat at 1 to 3 mCi, iv after 5 mins; assay type: ADME, organism-based; settings: in vivo; outline: as §1
Solar plexus [14] = assay: Biodistribution in solar plexus of 9L-glioma bearing rat at 1 to 3 mCi, iv after 5 mins; assay type: ADME, organism-based; settings: in vivo; outline: as §1
[15] = Biodistribution in skeletal muscle of 9L-glioma bearing rat at 1 to 3 mCi, iv after 5 mins; assay type: ADME, organism-based, Muscle tissue; settings: in vivo; outline: as §1
9L [16] = assay: Biodistribution in tumor of 9L-glioma bearing rat at 1 to 3 mCi, iv after 5 mins; assay type: ADME, organism-based; settings: in vivo; outline: as §1
Blood [17] = assay: Biodistribution in blood of 9L-glioma bearing rat at 1 to 3 mCi, iv after 30 mins; assay type: ADME, organism-based; settings: in vivo, 0.5 h
Outline: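 Blood was weighed and gamma-counted with decay correction, and results are expressed as %ID/g. Total blood activity assumed a blood mass of 7% of body mass. n = 3, mean.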

Plasma [18] = assay: Biodistribution in plasma of 9L-glioma bearing rat at 1 to 3 mCi, iv after 30 mins; assay type: ADME, organism-based; settings: in vivo, 0.5 h
Outline: (§2)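 At 30 min they were decapitated under halothane anaesthesia. Tissues were excised, weighed and gamma-counted with decay correction. Values are %ID/g, averaged over three rats.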

Brain [19] = assay: Biodistribution in brain of 9L-glioma bearing rat at 1 to 3 mCi, iv after 30 mins; assay type: ADME, organism-based; settings: in vivo, 0.5 h; outline: as §2
Lung [20] = assay: Biodistribution in lung of 9L-glioma bearing rat at 1 to 3 mCi, iv after 30 mins; assay type: ADME, organism-based; settings: in vivo, 0.5 h; outline: as §2
Liver [21] = assay: Biodistribution in liver of 9L-glioma bearing rat at 1 to 3 mCi, iv after 30 mins; assay type: ADME, organism-based; settings: in vivo, 0.5 h; outline: as §2
Kidney [22] = assay: Biodistribution in kidney of 9L-glioma bearing rat at 1 to 3 mCi, iv after 30 mins; assay type: ADME, organism-based; settings: in vivo, 0.5 h; outline: as §2
[23] = Biodistribution in urine of 9L-glioma bearing rat at 1 to 3 mCi, iv after 30 mins; assay type: ADME, organism-based; settings: in vivo, 0.5 h
Outline: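 At 30 min, urine was drawn from the bladder by syringe after decapitation under halothane. Radioactivity was gamma-counted with decay correction and expressed as % of injected dose. Mean of three rats.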

[24] = Biodistribution in L-Atrium of 9L-glioma bearing rat at 1 to 3 mCi, iv after 30 mins; assay type: ADME, organism-based, Left cardiac atrium; settings: in vivo, 0.5 h; outline: as §2
[25] = Biodistribution in R-Atrium of 9L-glioma bearing rat at 1 to 3 mCi, iv after 30 mins; assay type: ADME, organism-based, Right cardiac atrium; settings: in vivo, 0.5 h; outline: as §2
Septum [26] = assay: Biodistribution in septum of 9L-glioma bearing rat at 1 to 3 mCi, iv after 30 mins; assay type: ADME, organism-based; settings: in vivo, 0.5 h; outline: as §2
[27] = Biodistribution in L-ventricle of 9L-glioma bearing rat at 1 to 3 mCi, iv after 30 mins; assay type: ADME, organism-based, Heart left ventricle; settings: in vivo, 0.5 h; outline: as §2
[28] = Biodistribution in R-ventricle of 9L-glioma bearing rat at 1 to 3 mCi, iv after 30 mins; assay type: ADME, organism-based, Heart right ventricle; settings: in vivo, 0.5 h; outline: as §2
[29] = Biodistribution in A-V-node of 9L-glioma bearing rat at 1 to 3 mCi, iv after 30 mins; assay type: ADME, organism-based; settings: in vivo, 0.5 h; outline: as §2
Solar plexus [30] = assay: Biodistribution in solar plexus of 9L-glioma bearing rat at 1 to 3 mCi, iv after 30 mins; assay type: ADME, organism-based; settings: in vivo, 0.5 h; outline: as §2
[31] = Biodistribution in skeletal muscle of 9L-glioma bearing rat at 1 to 3 mCi, iv after 30 mins; assay type: ADME, organism-based, Muscle tissue; settings: in vivo, 0.5 h; outline: as §2
9L [32] = assay: Biodistribution in tumor of 9L-glioma bearing rat at 1 to 3 mCi, iv after 30 mins; assay type: ADME, organism-based; settings: in vivo, 0.5 h; outline: as §2
[33] = Ratio of biodistribution in tumor to blood of 9L-glioma bearing rat at 1 to 3 mCi, iv after 30 mins; assay type: ADME, organism-based; settings: tumour, 0.5 h
[34] = Ratio of biodistribution in tumor to muscle of 9L-glioma bearing rat at 1 to 3 mCi, iv after 30 mins; assay type: ADME, organism-based; settings: in vivo, 0.5 h

Work on `C[N+]1(C)CCOC(O)(c2ccc(-c3ccc(C4(O)C[N+](C)(C[18F])CCO4)cc3)cc2)C1.O=S(=O)([O-])C(F)(F)F.[I-]` (centres undefined) yielded a Drug uptake [1] of 0.824 % ID/g, a Drug uptake [2] of 10.2 % dose and a Drug uptake (Kidney [3]) of 8.676 % ID/g. It also gave a Drug uptake (Liver [4]) of 1.228 % ID/g, a Drug uptake (Lung [5]) of 0.944 % ID/g and a Drug uptake (Brain [6]) of 0.042 % ID/g. The Drug uptake (Blood [7]) was 1.467 % ID/g, the Drug uptake (Plasma [8]) was 3.732 % ID/g and the Drug uptake [9] was 2.023 % ID/g. For the same molecule, the Drug uptake (Septum [10]) was 0.53 % ID/g, the Drug uptake [11] was 0.438 % ID/g and the Drug uptake [12] was 0.734 % ID/g. The Drug uptake [13] was 5.607 % ID/g, the Drug uptake (Solar plexus [14]) was 1.186 % ID/g and the Drug uptake [15] was 0.194 % ID/g. It also gave a Drug uptake (9L [16]) of 0.952 % ID/g, a Drug uptake (Blood [17]) of 0.378 % ID/g and a Drug uptake (Plasma [18]) of 1.272 % ID/g. The Drug uptake (Brain [19]) was 0.03 % ID/g, the Drug uptake (Lung [20]) was 0.533 % ID/g and the Drug uptake (Liver [21]) was 1.536 % ID/g. It also gave a Drug uptake (Kidney [22]) of 5.935 % ID/g, a Drug uptake [23] of 27.6 % dose and a Drug uptake [24] of 0.767 % ID/g. The Drug uptake [25] was 0.999 % ID/g, the Drug uptake (Septum [26]) was 0.262 % ID/g and the Drug uptake [27] was 0.253 % ID/g. It also gave a Drug uptake [28] of 0.243 % ID/g, a Drug uptake [29] of 0.6 % ID/g and a Drug uptake (Solar plexus [30]) of 1.009 % ID/g. For the same molecule, the Drug uptake [31] was 0.123 % ID/g, the Drug uptake (9L [32]) was 0.359 % ID/g and the Ratio [33] was 0.978. The Ratio [34] was 3.024.
